A short description of data set [1]: Lipophilicity, log D of the compound at pH 7.4. Particulars: buffer. Type of data set: physicochemical.
A short description of data set [2]: Aqueous equilibrium solubility in pH 7.4 phosphate buffer incubated for 24 hrs by HPLC-UV and MS method. It counts as physicochemical.
Data set [3] in a line: Cmax in beagle dog at 10 mg/kg, po by LCMS/MS method. It counts as ADME, organism-based, Canis lupus familiaris. The arrangement: dose 10 mg/kg, route oral. Conditions: in vivo.
Data set [4] addresses Sphingosine 1-phosphate receptor 1 (Homo sapiens, UniProt P21453). Description: Antagonist activity against human S1P1 receptor expressed in human U2OS cells co-expressing GFP assessed as inhibition of S1P-induced receptor translocation. Type of data set: cell-based. The method in brief: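 Cellular S1P1 translocation (internalization) assay with antagonist; EC50 reported as mean of at least three separate determinations ± standard deviation.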

The test system of the next data set is Mus musculus. Kind of data set: Inhibition of FGF-S1P-stimulated angiogenesis in 129s1/SvImJ mouse assessed as reduction in hemoglobin level at 10 mg/kg, po administered once-daily for 4 days by spectrophotometry based matrigel plug angiogenesis assay. It counts as functional, organism-based. The method in brief:
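Matrigel (0.5 mL) with 2 µg/mL β-FGF and 1 µM S1P injected subcutaneously in the ventral region of female 129s1/SvImJ mice. Oral dosing at 10 mg/kg once daily on days 5-8 post-implant (5 per cohort); vehicle 0.5% HPMC, 0.1% Tween 80. Controls also include Matrigel without factors. Hemoglobin per gram of plug gel quantified.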

Data set [5] is described as follows: Oral bioavailability in Han Wistar rat at 10 mg/kg by LCMS/MS method. Conditions: in vivo. It counts as ADME, organism-based.
For data set [6], the target named is T1, Cytochrome P450 3A4 (Homo sapiens, UniProt P08684). Description: Induction of CYP3A4 activation in human hepatocytes at 10 uM incubated for 48 hrs using testosterone substrate relative to rifampicin. Type of data set: ADME, cell-based, Hepatocyte. The essentials:
(§1)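 Human hepatocyte CYP3A induction, testosterone probe with 6-β-hydroxytestosterone as marker; activity expressed as % of the rifampicin response; hepatocytes from two donors tested.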

Data set [7] is described as follows: Cmax in Han Wistar rat at 10 mg/kg, po by LCMS/MS method. Type of data set: ADME, organism-based. More on the design: dose 10 mg/kg, route oral. Conditions: in vivo.
Data set [8] can be described thus: Unbound fraction in rat plasma at 10 uM by LCMS/MS detection based equilibrium dialysis method. Type of data set: ADME, cell-free.
Data set [9] addresses T2, Cytochrome P450 3A5 (Homo sapiens, UniProt P20815). Description: Induction of CYP3A5 activation in human hepatocytes at 10 uM incubated for 48 hrs using testosterone substrate relative to rifampicin. It counts as ADME, cell-based, Hepatocyte. The method in brief: as §1
A further data set concerns the target T3, Cytochrome P450 1A2 (Homo sapiens, UniProt P05177).
T3 sequence (P05177 whole entry): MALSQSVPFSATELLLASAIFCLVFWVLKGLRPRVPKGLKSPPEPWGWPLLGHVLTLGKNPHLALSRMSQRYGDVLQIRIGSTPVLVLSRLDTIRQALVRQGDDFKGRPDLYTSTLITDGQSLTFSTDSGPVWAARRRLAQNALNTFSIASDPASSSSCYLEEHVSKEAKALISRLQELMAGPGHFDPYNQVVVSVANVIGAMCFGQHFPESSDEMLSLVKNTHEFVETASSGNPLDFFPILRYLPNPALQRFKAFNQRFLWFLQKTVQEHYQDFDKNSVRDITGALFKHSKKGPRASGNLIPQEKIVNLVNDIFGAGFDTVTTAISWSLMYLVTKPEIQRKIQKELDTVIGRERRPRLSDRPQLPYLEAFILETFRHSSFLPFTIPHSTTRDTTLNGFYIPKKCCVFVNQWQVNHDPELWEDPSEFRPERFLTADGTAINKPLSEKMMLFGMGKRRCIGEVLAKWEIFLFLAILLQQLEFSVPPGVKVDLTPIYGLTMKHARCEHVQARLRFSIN
Description: Inhibition of CYP1A2 in human liver microsomes incubated for 5 mins in presence of NADPH and specific substrates by LC/MS/MS method. It counts as ADME.

The next data set has as its target Cytochrome P450 2C9 (Homo sapiens, UniProt P11712). Description: Inhibition of CYP2C9 in human liver microsomes incubated for 5 mins in presence of NADPH and specific substrates by LC/MS/MS method. Type of data set: ADME.
Data set [10] can be described thus: Unbound fraction in mouse plasma at 10 uM by LCMS/MS detection based equilibrium dialysis method. It counts as ADME, cell-free.
A short description of data set [11]: Intrinsic clearance in human hepatocytes assessed per 10^6 cells at 1 uM after 0.5 to 120 mins by LCMS/MS method. Particulars: read-out: CLH. Type of data set: ADME, cell-based, Hepatocyte.
In another data set the target is Cytochrome P450 2C19 (Homo sapiens, UniProt P33261). Kind of data set: Inhibition of CYP2C19 in human liver microsomes incubated for 5 mins in presence of NADPH and specific substrates by LC/MS/MS method. It counts as ADME.
Sequence of Cytochrome P450 2C19 (P33261 whole entry): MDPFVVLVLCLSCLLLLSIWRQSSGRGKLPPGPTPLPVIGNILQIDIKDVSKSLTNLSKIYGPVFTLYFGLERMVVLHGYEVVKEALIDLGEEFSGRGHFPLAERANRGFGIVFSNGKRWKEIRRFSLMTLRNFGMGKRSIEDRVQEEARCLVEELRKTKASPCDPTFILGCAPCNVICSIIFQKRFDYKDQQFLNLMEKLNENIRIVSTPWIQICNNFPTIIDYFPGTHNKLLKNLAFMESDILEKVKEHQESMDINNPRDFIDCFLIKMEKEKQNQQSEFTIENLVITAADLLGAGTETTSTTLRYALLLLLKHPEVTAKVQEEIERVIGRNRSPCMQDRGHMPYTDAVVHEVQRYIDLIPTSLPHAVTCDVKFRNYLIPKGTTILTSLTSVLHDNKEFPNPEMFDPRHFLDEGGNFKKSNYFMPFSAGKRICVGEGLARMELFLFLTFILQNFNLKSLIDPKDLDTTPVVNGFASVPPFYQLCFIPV
Data set [12] is described as follows: Intrinsic clearance in dog hepatocytes assessed per 10^6 cells at 1 uM after 0.5 to 120 mins by LCMS/MS method. Type of data set: ADME, cell-based, Canis lupus familiaris, Hepatocyte. Conditions: read-out: CLH.
For data set [13], the target named is T4, Nuclear receptor subfamily 1 group I member 2 (Homo sapiens, UniProt O75469).
T4 sequence (O75469 whole entry): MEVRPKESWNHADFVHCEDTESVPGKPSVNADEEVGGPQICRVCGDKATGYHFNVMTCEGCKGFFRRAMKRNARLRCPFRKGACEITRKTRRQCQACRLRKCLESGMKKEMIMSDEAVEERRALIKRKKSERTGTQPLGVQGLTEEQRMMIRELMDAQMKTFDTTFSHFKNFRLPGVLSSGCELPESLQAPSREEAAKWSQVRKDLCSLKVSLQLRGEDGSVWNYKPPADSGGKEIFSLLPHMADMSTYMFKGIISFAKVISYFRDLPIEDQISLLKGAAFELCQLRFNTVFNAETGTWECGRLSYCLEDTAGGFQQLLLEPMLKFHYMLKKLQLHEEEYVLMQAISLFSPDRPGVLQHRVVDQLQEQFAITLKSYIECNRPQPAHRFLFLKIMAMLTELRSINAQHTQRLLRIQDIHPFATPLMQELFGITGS
Description: Activation of human PXR expressed in human HepG2 cells co-expressing CYP3A4 assessed as CYP3A4 activation at 10 uM by luciferase reporter gene assay relative to rifampicin. It counts as ADME, cell-based. Conditions: hepg2, 10 µM. The method in brief:
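Single-concentration PXR reporter gene screen, compound at 10 μM; activation expressed as a percentage of the response to rifampicin, also at 10 μM.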

A short description of data set [14]: Intrinsic clearance in rat hepatocytes assessed per 10^6 cells at 1 uM after 0.5 to 120 mins by LCMS/MS method. Conditions: read-out: CLH. Type of data set: ADME, cell-based, Hepatocyte.
Another data set addresses Cytochrome P450 2D6 (Homo sapiens, UniProt P10635). Kind of data set: Inhibition of CYP2D6 in human liver microsomes incubated for 5 mins in presence of NADPH and specific substrates by LC/MS/MS method. Type of data set: ADME.
Data set [15] can be described thus: Unbound fraction in human plasma at 10 uM by LCMS/MS detection based equilibrium dialysis method. Type of data set: ADME, cell-free.
The target of data set [16] is T2, Cytochrome P450 3A5. Kind of data set: Inhibition of CYP3A5 in human liver microsomes incubated for 5 mins in presence of NADPH and specific substrates by LC/MS/MS method. Type of data set: ADME.
Data set [17] is described as follows: Intrinsic clearance in mouse hepatocytes assessed per 10^6 cells at 1 uM after 0.5 to 120 mins by LCMS/MS method. Type of data set: ADME, cell-based, Hepatocyte. Particulars: read-out: CLH.
Data set [18] has as its target T1, Cytochrome P450 3A4. Kind of data set: Inhibition of CYP3A4 in human liver microsomes incubated for 5 mins in presence of NADPH and specific substrates by LC/MS/MS method. It counts as ADME.
Data set [19] can be described thus: Unbound fraction in dog plasma at 10 uM by LCMS/MS detection based equilibrium dialysis method. It counts as ADME, cell-free, Canis lupus familiaris.
Data set [20] is described as follows: Clearance in Han Wistar rat at 4 mg/kg, iv by LCMS/MS method. Particulars: in vivo. Type of data set: ADME, organism-based.

In brackets after ≈: the same amount, converted by molar mass. Activity calls are given as the source filed them. The rule behind the calls is not given here. A value given as a limit tells only on which side of the number the result lay.

T1 sequence (P08684 whole entry): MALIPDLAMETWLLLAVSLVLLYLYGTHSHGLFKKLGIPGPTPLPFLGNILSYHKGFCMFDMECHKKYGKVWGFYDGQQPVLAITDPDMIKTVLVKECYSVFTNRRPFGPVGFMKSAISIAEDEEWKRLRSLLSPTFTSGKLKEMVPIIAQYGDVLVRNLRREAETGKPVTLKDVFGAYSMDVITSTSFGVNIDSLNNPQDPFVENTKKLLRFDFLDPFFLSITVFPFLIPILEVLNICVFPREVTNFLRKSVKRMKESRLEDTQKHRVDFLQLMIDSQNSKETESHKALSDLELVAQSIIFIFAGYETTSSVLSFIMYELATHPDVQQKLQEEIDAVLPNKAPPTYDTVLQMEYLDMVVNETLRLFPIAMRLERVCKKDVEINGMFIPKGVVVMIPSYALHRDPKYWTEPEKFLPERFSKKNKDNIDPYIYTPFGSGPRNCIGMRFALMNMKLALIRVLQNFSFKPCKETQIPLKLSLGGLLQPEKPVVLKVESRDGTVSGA
T2 sequence (P20815 whole entry): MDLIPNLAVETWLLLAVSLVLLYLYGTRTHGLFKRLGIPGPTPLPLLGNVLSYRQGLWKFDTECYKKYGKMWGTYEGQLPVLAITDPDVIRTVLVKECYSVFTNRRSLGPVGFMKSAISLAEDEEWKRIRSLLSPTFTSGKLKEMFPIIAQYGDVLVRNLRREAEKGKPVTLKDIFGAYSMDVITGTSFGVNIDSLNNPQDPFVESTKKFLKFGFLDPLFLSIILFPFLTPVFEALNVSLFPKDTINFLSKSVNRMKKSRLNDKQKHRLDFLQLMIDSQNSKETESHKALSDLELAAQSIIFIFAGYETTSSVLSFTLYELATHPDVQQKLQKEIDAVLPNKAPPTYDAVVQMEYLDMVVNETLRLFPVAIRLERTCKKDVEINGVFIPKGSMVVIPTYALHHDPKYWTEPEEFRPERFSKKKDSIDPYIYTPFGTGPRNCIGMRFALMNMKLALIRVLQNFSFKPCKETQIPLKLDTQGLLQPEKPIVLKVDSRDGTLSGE
Sequence of Cytochrome P450 2D6 (P10635 whole entry): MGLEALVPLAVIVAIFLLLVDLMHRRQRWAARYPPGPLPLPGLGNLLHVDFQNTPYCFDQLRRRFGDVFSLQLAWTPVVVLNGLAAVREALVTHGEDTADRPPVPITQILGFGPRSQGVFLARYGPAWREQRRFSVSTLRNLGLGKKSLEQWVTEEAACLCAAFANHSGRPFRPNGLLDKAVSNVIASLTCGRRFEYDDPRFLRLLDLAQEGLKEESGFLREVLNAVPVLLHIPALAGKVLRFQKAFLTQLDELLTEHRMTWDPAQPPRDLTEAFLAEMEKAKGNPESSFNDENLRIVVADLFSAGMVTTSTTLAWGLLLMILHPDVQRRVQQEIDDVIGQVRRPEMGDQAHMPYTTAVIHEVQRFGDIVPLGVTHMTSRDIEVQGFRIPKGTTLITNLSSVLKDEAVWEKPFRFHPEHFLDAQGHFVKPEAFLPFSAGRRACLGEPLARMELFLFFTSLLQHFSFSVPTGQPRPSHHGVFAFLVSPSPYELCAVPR
Sequence of Sphingosine 1-phosphate receptor 1 (P21453 whole entry): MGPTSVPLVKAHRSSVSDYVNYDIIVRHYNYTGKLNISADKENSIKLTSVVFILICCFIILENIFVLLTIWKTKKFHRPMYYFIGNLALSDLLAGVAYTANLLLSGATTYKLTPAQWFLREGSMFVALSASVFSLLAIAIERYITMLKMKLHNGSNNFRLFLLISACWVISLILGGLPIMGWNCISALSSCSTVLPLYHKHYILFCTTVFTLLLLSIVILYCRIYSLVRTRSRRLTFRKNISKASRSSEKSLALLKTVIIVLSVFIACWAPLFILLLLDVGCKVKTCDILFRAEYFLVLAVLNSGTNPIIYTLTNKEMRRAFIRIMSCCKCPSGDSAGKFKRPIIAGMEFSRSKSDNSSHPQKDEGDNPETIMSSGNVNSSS
Sequence of Cytochrome P450 2C9 (P11712 whole entry): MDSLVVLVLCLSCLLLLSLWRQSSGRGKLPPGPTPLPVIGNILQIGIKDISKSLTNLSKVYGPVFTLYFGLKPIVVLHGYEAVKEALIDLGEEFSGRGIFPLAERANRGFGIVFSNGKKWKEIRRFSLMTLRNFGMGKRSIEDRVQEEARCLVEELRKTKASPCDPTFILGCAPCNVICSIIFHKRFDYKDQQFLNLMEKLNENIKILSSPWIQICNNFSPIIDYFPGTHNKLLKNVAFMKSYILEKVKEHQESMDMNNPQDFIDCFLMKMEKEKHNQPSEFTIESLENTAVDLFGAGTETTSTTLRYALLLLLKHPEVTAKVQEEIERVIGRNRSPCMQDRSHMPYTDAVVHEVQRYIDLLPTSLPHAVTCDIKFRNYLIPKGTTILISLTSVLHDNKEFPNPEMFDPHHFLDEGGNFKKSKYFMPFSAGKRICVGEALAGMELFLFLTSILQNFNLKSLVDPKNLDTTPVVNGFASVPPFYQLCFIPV

In data set [1], `CCn1c([C@@H](C)NS(=O)(=O)c2ccc(C#N)nc2)nc2cnc(C(F)(F)F)cc21` displayed a logD of 1.3. For the same compound, the thermodynamic solubility at 24 h in [2] came to 765 µM (≈ 325 µg/mL). The Cmax came out at 31.1 µM in data set [3] and 13.3 µM in [7]. In data set [4], the EC50 is 0.007 µM. For the same compound, in the data set on Mus musculus, the inhibition entry is “Active”. The compound further yielded a bioavailability in data set [5] of 87%. Besides, the Activity is recorded as under 40% at Cytochrome P450 3A4 [6], under 40% at Cytochrome P450 3A5 [9] and 15% in data set [13]. Also, the free fraction (fraction unbound) at 10 µM in [8] stood at 0.32; in [10], 0.53; in data set [15], 0.24; in data set [19] it was 0.36. The IC50 on Cytochrome P450 1A2, at Cytochrome P450 2C9, at Cytochrome P450 2C19, on Cytochrome P450 2D6, at Cytochrome P450 3A5 [16] and on Cytochrome P450 3A4 [18] was over 20 µM each time. Moreover, the hepatocyte CLint at 1 µM in [11] amounted to 1.2 µL/min/1e6 cells; in data set [12], 2.4 µL/min/1e6 cells; in [14], 2.1 µL/min/1e6 cells; in data set [17], 0.3 µL/min/1e6 cells.
Turning to `CCn1c([C@@H](C)NS(=O)(=O)c2ccc(C#N)nc2)nc2cnc(C3CC3)cc21`, the pH-dependent lipophilicity (logD) in data set [1] worked out at 1.6. In data set [2], this compound came in with a thermodynamic solubility at 24 h of over 1000 µM. Moreover, the 50% effective concentration (EC50) in data set [4] was 0.004 µM. Moreover, the inhibition entry in the data set on Mus musculus is “Active”. The same compound showed a bioavailability in data set [5] of 93%. For the same compound, the Activity on Cytochrome P450 3A4 [6] was under 40%; at Cytochrome P450 3A5 [9], under 40%; in data set [13] it was 20%. For the same compound, in data set [7], the peak level (Cmax) was 21.7 µM. Also, the free fraction (fraction unbound) at 10 µM in data set [8] is 0.18; in data set [10], 0.41; in data set [15] it was 0.19; in data set [19], 0.5. Moreover, the half-maximal inhibitory concentration (IC50) on Cytochrome P450 1A2, at Cytochrome P450 2C9, on Cytochrome P450 2C19, on Cytochrome P450 2D6, on Cytochrome P450 3A5 [16] and on Cytochrome P450 3A4 [18] was over 20 µM in each case. Besides, the hepatocyte CLint at 1 µM in [11] was 0.2 µL/min/1e6 cells; in [12] it was 1.7 µL/min/1e6 cells; in data set [14], 3.9 µL/min/1e6 cells; in data set [17] it was 2.5 µL/min/1e6 cells. Moreover, the clearance in data set [20] came out at 10 mL/min/kg.
